Experimental data: ChEMBL document CHEMBL1126909, “Synthesis and pharmacological examination of benzofuran, indan, and tetralin analogues of 3,4-(methylenedioxy)amphetamine” (J Med Chem, 1993)
Activity calls are given as the source filed them.

Assays:
Rattus norvegicus [1] = experiment: Percentage of nondisrupted animals selecting drug liver in 3 trained at 0.643 mg/kg; SDL; type: functional
Method in brief: (§1)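 Rats and training are as above: male Sprague-Dawley, food-restricted, with training doses per drug group. Test drug was given ip in saline 30 min before extinction sessions. %SDL is the share of nondisrupted rats reaching 50 presses on the drug lever. A rat not completing 50 presses in 5 min was scored as disrupted.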

Rattus norvegicus [2] = species on record: Rattus norvegicus; experiment: Inhibitory concentration against [3H]- 5-HT uptake in crude rat synaptosomes; type: functional; details: Brain
Method in brief: (§2)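 Crude synaptosomes from male Sprague-Dawley rat tissue homogenised in ice-cold isotonic sucrose. Preincubated 5 min at 37 °C under aeration with pargyline (final 100 μM), then chilled. Tritiated transmitter added at 10 nM final and uptake run 5 min at 37 °C. Catecholamine buffer had 0.06 mM ascorbate. Filtered and counted by scintillation. 9–10 concentrations in triplicate, 3–4 experiments, four-parameter logistic fit for IC50 ± SEM.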

Rattus norvegicus [3] = experiment: Percentage of nondisrupted animals selecting drug liver in 3 trained at 0.429 mg/kg; SDL; type: functional; method in brief: as §1
Rattus norvegicus [4] = experiment: Number of animals tested to that of number of animals disrupted in 3 trained at 0.108 mg/kg; Number of animals tested=8; type: functional
Method in brief: (§3)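 Drug-discrimination rats were male Sprague-Dawley, 175–200 g, kept at about 80% of free-feeding weight. They were trained against saline on (S)-1c·HCl 1.75 mg/kg, 3·HCl 1.71 mg/kg or (S)-amphetamine sulfate 1 mg/kg. Test drug was given ip in 0.9% saline at 1 mL/kg, 30 min before sessions run under extinction. A session ended at 50 presses on one lever; failing 50 presses within 5 min was scored as disrupted.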

Rattus norvegicus [5] = experiment: Number of animals tested to that of number of animals disrupted in 3 trained at 0.214 mg/kg; Number of animals tested=12; type: functional; method in brief: as §3
Rattus norvegicus [6] = experiment: Percentage of nondisrupted animals selecting drug liver in 3 trained at 1.286 mg/kg; SDL; type: functional; method in brief: as §1
Rattus norvegicus [7] = experiment: Percentage of nondisrupted animals selecting drug liver in 3 trained at 0.857 mg/kg; SDL; type: functional; method in brief: as §1
Rattus norvegicus [8] = experiment: Number of animals tested to that of number of animals disrupted in S-1c trained at 0.857 mg/kg; Number of animals tested=11; type: functional; method in brief: as §3
Rattus norvegicus [9] = experiment: Number of animals tested to that of number of animals disrupted in 3 trained at 0.429 mg/kg; Number of animals tested=12; type: functional; method in brief: as §3
Rattus norvegicus [10] = experiment: Percentage of nondisrupted animals selecting drug liver in S-1c trained at 0.643 mg/kg; SDL; type: functional
Rattus norvegicus [11] = experiment: Percentage of nondisrupted animals selecting drug liver in 3 trained at 0.214 mg/kg; SDL; type: functional; method in brief: as §1
Rattus norvegicus [12] = experiment: Number of animals tested to that of number of animals disrupted in S-1c trained at 0.429 mg/kg; Number of animals tested=10; type: functional; method in brief: as §3
Rattus norvegicus [13] = experiment: Percentage of nondisrupted animals selecting drug liver in 3 trained at 0.108 mg/kg; SDL; type: functional; method in brief: as §1
Rattus norvegicus [14] = experiment: Number of animals tested to that of number of animals disrupted in S-1c trained at 0.643 mg/kg; Number of animals tested=12; type: functional
Rattus norvegicus [15] = experiment: Number of animals tested to that of number of animals disrupted in S-1c trained at 0.215 mg/kg; Number of animals tested=10; type: functional; method in brief: as §3
Rattus norvegicus [16] = experiment: Percentage of nondisrupted animals selecting drug liver in S-1c trained at 0.429 mg/kg; SDL; type: functional
Rattus norvegicus [17] = experiment: Percentage of nondisrupted animals selecting drug liver in S-1c trained at 0.215 mg/kg; SDL; type: functional; method in brief: as §1
Rattus norvegicus [18] = experiment: Percentage of nondisrupted animals selecting drug liver in S-1c trained at 0.108 mg/kg; SDL; type: functional; method in brief: as §1
Rattus norvegicus [19] = experiment: Number of animals tested to that of number of animals disrupted in 3 trained at 0.857 mg/kg; Number of animals tested=12; type: functional; method in brief: as §3
Rattus norvegicus [20] = experiment: Number of animals tested to that of number of animals disrupted in 3 trained at 1.286 mg/kg; Number of animals tested=8; type: functional; method in brief: as §3
Rattus norvegicus [21] = experiment: Number of animals tested to that of number of animals disrupted in 3 trained at 0.643 mg/kg; Number of animals tested=12; type: functional; method in brief: as §3
Rattus norvegicus [22] = experiment: Tested for drug-discrimination stimulus effect at 0.215 mg/kg in S-1c trained animals; 0.23-0.57; type: functional
Method in brief: (§4)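 Male Sprague-Dawley rats (175–200 g) held at about 80% of free-feeding weight were trained on two levers to tell (S)-1c·HCl 1.75 mg/kg from saline. Test drugs were given in 0.9% saline, ip, 30 min before sessions run under extinction. A session ended at 50 presses on one lever, or was scored disrupted if not done within 5 min. %SDL counts nondisrupted rats. ED50 and 95% CI were derived by Litchfield–Wilcoxon.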

Rattus norvegicus [23] = experiment: Percentage of nondisrupted animals selecting drug liver in S-1c trained at 0.857 mg/kg; SDL; type: functional
Rattus norvegicus [24] = species on record: Rattus norvegicus; experiment: Inhibitory concentration against [3H]- NE uptake in crude rat synaptosomes; type: functional; details: Brain; method in brief: as §2
Rattus norvegicus [25] = species on record: Rattus norvegicus; experiment: Inhibitory concentration against [3H]- DA uptake in crude rat synaptosomes; type: functional; details: Brain; method in brief: as §2
Rattus norvegicus [26] = experiment: Number of animals tested to that of number of animals disrupted in S-1c trained at 0.108 mg/kg; Number of animals tested=7; type: functional; method in brief: as §3
Rattus norvegicus [27] = experiment: Number of animals tested to that of number of animals disrupted in S-1c trained at 0.250 mg/kg; Number of animals tested=15; type: functional; details: dose 0.25 mg/kg; method in brief: as §3
Rattus norvegicus [28] = experiment: Number of animals tested to that of number of animals disrupted in (s)-amphetamine trained at 0.500 mg/kg; Number of animals tested=15; type: functional; details: dose 0.5 mg/kg
Rattus norvegicus [29] = experiment: Number of animals tested to that of number of animals disrupted in S-1c trained at 1 mg/kg; Number of animals tested=9; type: functional; method in brief: as §3
Rattus norvegicus [30] = experiment: Percentage of nondisrupted animals selecting drug liver in (S)-amphetamine trained at 0.125 mg/kg; type: functional; method in brief: as §1
Rattus norvegicus [31] = experiment: Number of animals tested to that of number of animals disrupted in 3 trained at 0.500 mg/kg; Number of animals tested=12; type: functional; details: dose 0.5 mg/kg; method in brief: as §3
Rattus norvegicus [32] = experiment: Percentage of nondisrupted animals selecting drug liver in (S)-amphetamine trained at 0.250 mg/kg; type: functional; details: dose 0.25 mg/kg; method in brief: as §1
Rattus norvegicus [33] = experiment: Number of animals tested to that of number of animals disrupted in (s)-amphetamine trained at 0.250 mg/kg; Number of animals tested=14; type: functional; details: dose 0.25 mg/kg; method in brief: as §3
Rattus norvegicus [34] = experiment: Percentage of nondisrupted animals selecting drug liver in 3 trained at 0.250 mg/kg; type: functional; details: dose 0.25 mg/kg; method in brief: as §1
Rattus norvegicus [35] = experiment: Percentage of nondisrupted animals selecting drug liver in 3 trained at 0.125 mg/kg; type: functional; method in brief: as §1
Rattus norvegicus [36] = experiment: Percentage of nondisrupted animals selecting drug liver in S-1c trained at 0.125 mg/kg; type: functional; method in brief: as §1
Rattus norvegicus [37] = experiment: Tested for drug-discrimination stimulus effect at 0.250 mg/kg in s)-amphetamine trained animals; NS= No substitution; type: functional, organism-based; set-up: dose 0.25 mg/kg
Method in brief: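 Food-restricted male Sprague-Dawley rats were trained to tell (S)-amphetamine sulfate 1 mg/kg from saline. Test drug was given ip in 0.9% saline 30 min before extinction sessions, with 50 presses on one lever required within 5 min. No substitution was defined as 59% or less of nondisrupted rats selecting the drug lever, judged on the maximum across doses.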

Rattus norvegicus [38] = experiment: Number of animals tested to that of number of animals disrupted in S-1c trained at 0.125 mg/kg; Number of animals tested=14; type: functional; method in brief: as §3
Rattus norvegicus [39] = experiment: Tested for drug-discrimination stimulus effect at 0.250 mg/kg in S-1c trained animals; 0.15-0.28; type: functional; method in brief: as §4
Rattus norvegicus [40] = experiment: Number of animals tested to that of number of animals disrupted in (s)-amphetamine trained at 1 mg/kg; Number of animals tested=10; type: functional; method in brief: as §3
Rattus norvegicus [41] = experiment: Percentage of nondisrupted animals selecting drug liver in (S)-amphetamine trained at 0.500 mg/kg; type: functional; details: dose 0.5 mg/kg; method in brief: as §1
Rattus norvegicus [42] = experiment: Number of animals tested to that of number of animals disrupted in 3 trained at 1 mg/kg; Number of animals tested=10; type: functional; method in brief: as §3
Rattus norvegicus [43] = experiment: Percentage of nondisrupted animals selecting drug liver in S-1c trained at 0.500 mg/kg; type: functional; details: dose 0.5 mg/kg; method in brief: as §4
Rattus norvegicus [44] = experiment: Number of animals tested to that of number of animals disrupted in 3 trained at 0.125 mg/kg; Number of animals tested=10; type: functional; method in brief: as §3
Rattus norvegicus [45] = experiment: Percentage of nondisrupted animals selecting drug liver in S-1c trained at 1 mg/kg; type: functional
Rattus norvegicus [46] = experiment: Number of animals tested to that of number of animals disrupted in S-1c trained at 0.500 mg/kg; Number of animals tested=15; type: functional; details: dose 0.5 mg/kg; method in brief: as §3
Rattus norvegicus [47] = experiment: Percentage of nondisrupted animals selecting drug liver in 3 trained at 0.500 mg/kg; type: functional; details: dose 0.5 mg/kg; method in brief: as §1
Rattus norvegicus [48] = experiment: Number of animals tested to that of number of animals disrupted in (s)-amphetamine trained at 0.125 mg/kg; Number of animals tested=15; type: functional; method in brief: as §3
Rattus norvegicus [49] = experiment: Percentage of nondisrupted animals selecting drug liver in (S)-amphetamine trained at 1 mg/kg; type: functional; method in brief: as §1
Rattus norvegicus [50] = experiment: Percentage of nondisrupted animals selecting drug liver in S-1c trained at 0.250 mg/kg; type: functional; details: dose 0.25 mg/kg
Rattus norvegicus [51] = experiment: Percentage of nondisrupted animals selecting drug liver in 3 trained at 1 mg/kg; type: functional; method in brief: as §1
Rattus norvegicus [52] = experiment: Number of animals tested to that of number of animals disrupted in 3 trained at 0.250 mg/kg; Number of animals tested=11; type: functional; details: dose 0.25 mg/kg; method in brief: as §3
Rattus norvegicus [53] = species on record: Rattus norvegicus; experiment: Tested for drug-discrimination stimulus effect in 3-trained rats; type: functional

CC(N)Cc1ccc2c(c1)OCC2 (stereo unspecified)
SDL (Rattus norvegicus [1]): 100% | IC50 (Rattus norvegicus [2]): 322 nM | SDL (Rattus norvegicus [3]): 83% | Activity (Rattus norvegicus [4]): 6 | Activity (Rattus norvegicus [5]): 6 | SDL (Rattus norvegicus [6]): 100% | SDL (Rattus norvegicus [7]): 90% | Activity (Rattus norvegicus [8]): 5 | Activity (Rattus norvegicus [9]): 6 | SDL (Rattus norvegicus [10]): 88% | SDL (Rattus norvegicus [11]): 17% | Activity (Rattus norvegicus [12]): 3 | SDL (Rattus norvegicus [13]): 0% | Activity (Rattus norvegicus [14]): 4 | Activity (Rattus norvegicus [15]): 3 | SDL (Rattus norvegicus [16]): 57% | SDL (Rattus norvegicus [17]): 14% | SDL (Rattus norvegicus [18]): 0% | Activity (Rattus norvegicus [19]): 2 | Activity (Rattus norvegicus [20]): 6 | Activity (Rattus norvegicus [21]): 5 | ED50 (Rattus norvegicus [22]): 0.4 mg/kg | SDL (Rattus norvegicus [23]): 100% | IC50 (Rattus norvegicus [24]): 980 nM | IC50 (Rattus norvegicus [25]): 2000 nM | Activity (Rattus norvegicus [26]): 2

CC(N)Cc1ccc2c(c1)CCC2 (stereo unspecified)
Activity (Rattus norvegicus [27]): 5 | Activity (Rattus norvegicus [28]): 7 | Activity (Rattus norvegicus [29]): 2 | SDL (Rattus norvegicus [30]): 0% | IC50 (Rattus norvegicus [2]): 82 nM | Activity (Rattus norvegicus [31]): 6 | SDL (Rattus norvegicus [32]): 0% | Activity (Rattus norvegicus [33]): 2 | SDL (Rattus norvegicus [34]): 17% | SDL (Rattus norvegicus [35]): 13% | SDL (Rattus norvegicus [36]): 9% | ED50 (Rattus norvegicus [37]): inactive | Activity (Rattus norvegicus [38]): 3 | ED50 (Rattus norvegicus [39]): 0.2 mg/kg | Activity (Rattus norvegicus [40]): 6 | SDL (Rattus norvegicus [41]): 0% | Activity (Rattus norvegicus [42]): 8 | SDL (Rattus norvegicus [43]): 100% | Activity (Rattus norvegicus [44]): 2 | SDL (Rattus norvegicus [45]): 100% | IC50 (Rattus norvegicus [24]): 849 nM | IC50 (Rattus norvegicus [25]): 1850 nM | Activity (Rattus norvegicus [46]): 3 | SDL (Rattus norvegicus [47]): 83% | Activity (Rattus norvegicus [48]): 2 | SDL (Rattus norvegicus [49]): 0% | SDL (Rattus norvegicus [50]): 70% | SDL (Rattus norvegicus [51]): 100% | Activity (Rattus norvegicus [52]): 5

COc1cc2c(cc1C)CC(N)C2 (stereo unspecified)
ED50 (Rattus norvegicus [53]): 0.56 mg/kg
